# Source: PubChem BioAssay (The Scripps Research Institute Molecular Screening Center)
# Rows were chosen to be rich in hits. Some 3% of all compounds tested hit in one or more screens of this group.
# TAAR1 antag: human TAAR1 antagonism | 360,000 tested, 1.5% active | CHO RD-HGA16 TAAR1, Fluo-8 calcium fluorescence, antagonist | inhibition, % at 3 µM | Q96RJ0;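 active = inhibition above a per-plate cutoff, the mean inhibition of test compounds on that plate plus 3 SD, cut at about 49% in these data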;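 note: 0% = DMSO plus EC80 beta-PEA response and 100% = DMSO alone without agonist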
# Target sequence (Q96RJ0 whole entry, looked up): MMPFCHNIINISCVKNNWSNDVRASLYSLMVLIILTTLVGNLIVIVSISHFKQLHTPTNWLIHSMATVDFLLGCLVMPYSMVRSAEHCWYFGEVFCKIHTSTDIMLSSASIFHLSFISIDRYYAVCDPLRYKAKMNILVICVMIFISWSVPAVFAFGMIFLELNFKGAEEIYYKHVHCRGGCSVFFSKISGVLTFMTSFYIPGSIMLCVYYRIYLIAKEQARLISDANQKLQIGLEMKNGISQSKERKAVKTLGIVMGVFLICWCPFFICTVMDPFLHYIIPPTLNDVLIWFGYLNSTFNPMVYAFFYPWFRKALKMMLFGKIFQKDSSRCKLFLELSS
#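 Test system: CHO RD-HGA16 cells bearing hTAAR1 | Reagent: β-PEA, EC80 | Compound dosing: 3 µM, single point | Schedule: Dye loading 75 min at 37 °C, then 30 min room temperature | Signal: Calcium fluorescence with Fluo-8 | Evaluation: Percent inhibition of PEA-evoked calcium signal, max/basal emission ratio | Control set: DMSO-only wells and EC80 β-PEA-stimulated wells | Repeats: Singlicate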
# M4 PAM: positive allosteric modulators of human muscarinic M4 receptor. P08173. CHO-K1 hM4/Gqi5, Fluo-8 calcium fluorescence, ACh EC20; 0% = ACh EC20, 100% = maximal ACh. activation, % at 3 µM. 360,000 tested, 0.4% active. AID 624126;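 active = activation above its plate's cutoff, the mean activation of sample wells plus 3 SD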
# M4 ag: agonists of human muscarinic M4 receptor (CHRM4) | 360,000 tested, 0.14% active | activation, % at 3 µM | P08173 | CHO-K1 hM4/Gqi5, Fluo-8 calcium fluorescence; vehicle 0%, full acetylcholine response 100% | AID 624127;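 active = activation above the run mean over all test wells plus 3 SD, cut at about 32% in these data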;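 note: peak over basal fluorescence ratio per well then scaled between controls; 0% = DMSO wells and 100% = acetylcholine at EC100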
# TAAR1 ag: human TAAR1 agonism; Q96RJ0; activation, % at 3 µM; CHO RD-HGA16 TAAR1, Fluo-8 calcium fluorescence; vehicle wells 0%, saturating PEA agonist 100%; 360,000 tested, 0.99% active;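 active = activation above the mean activation of all test compounds in the run plus 3 SD, cut at about 38% in these data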
#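 Repeats: no replicates (n 1) | Material: CHO-derived RD-HGA16 cells with stable Gα16 and human TAAR1 | Technique: Kinetic Fluo-8 calcium fluorescence | Schedule: 17-24 h seeding, 75 min 37 °C dye, 30 min RT | Evaluation: % activation from peak over basal fluorescence ratio, DMSO-to-PEA scaled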
# M4 antag: blocks acetylcholine activation of human M4 receptor | P08173 | CHO-hM4 cells, ACh EC80, Fluo-8 calcium fluorescence | inhibition, % at 3 µM | 360,000 tested, 0.73% active;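 active = inhibition above its plate's cutoff, the mean inhibition of sample wells plus 3 SD, cut at about 27% in these data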;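 note: 0% = acetylcholine EC80 with DMSO and 100% = DMSO without agonist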
# TAAR1 nonsel count: nonselective antagonist in TAAR1 antagonist counter-screen. AID 651780. 2,400 tested, 77% active. counterscreen cell line, calcium fluorescence, antagonist mode. shares compounds with TAAR1 antag. inhibition, % at 3 µM; in the data active = inhibition above about 22%;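 note: CHO-Ga16 host cells stimulated with ATP at an EC80 level; 0% = agonist EC80 plus vehicle and 100% = vehicle without agonist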
# TAAR1 ant conf: human TAAR1 antagonism, confirmed. AID 651785. inhibition, % at 3 µM. shares compounds with TAAR1 antag. TAAR1-expressing cells, fluorescence antagonist read-out. 2,400 tested, 40% active; in the data active = inhibition above about 49%;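 note: CHO-Ga16 host cells challenged with agonist PEA near its EC80; 0% = agonist at EC80 plus vehicle and 100% = vehicle with no agonist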
# Ga16 ag counter: nonselective Ga16 agonism, counter-screen; 2,400 tested, 18% active; AID 651953; shares compounds with TAAR1 antag; Ga16-expressing cells, calcium fluorescence, agonist counterscreen; activation, % at 3 µM; in the data active = activation above about 12%;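 note: 0% = vehicle wells and 100% = saturating stimulus response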
# TAAR1 ag counter: TAAR1 agonism, antagonist counter-screen; shares compounds with TAAR1 antag; hTAAR1 cell line, fluorescence activation, agonist mode; activation, % at 3 µM; 2,400 tested, 2% active; in the data active = activation above about 37%;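 note: CHO cells stably expressing TAAR1 with calcium dye readout; 0% = DMSO vehicle and 100% = full agonist response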
# * hit, by the source's call; . = no result shown.
SMILES,TAAR1 antag,M4 PAM,M4 ag,TAAR1 ag,M4 antag,TAAR1 nonsel count,TAAR1 ant conf,Ga16 ag counter,TAAR1 ag counter
CCOC(=O)Cc1ccc(Nc2nc(NCc3cccs3)nc3ccsc23)cc1,76*,-13,14,6,17,42*,45,5,-1
Oc1ccccc1N1CCN(C(=S)Nc2ccc(SC(F)F)cc2)CC1,83*,-12,20,21,11,42*,55*,14*,11
CCOc1ccc(CNC(=O)CN2C(=O)CSc3ccc(S(=O)(=O)N4CCOCC4)cc32)cc1,-9,0,3,-1,-1,.,.,.,.
CCCCCCCCCC(=O)NNC(=O)c1c(O)c2ccccc2n(CC)c1=O,4,-1,0,5,-9,.,.,.,.
c1ccc(CCc2cn(C[C@H]3CC[C@@H]([C@@H]4CC[C@H](Cn5cc(CCc6ccccc6)nn5)O4)O3)nn2)cc1,57*,-4,20,26,-7,32*,57*,13*,13
COc1ccc(CCNC(=O)c2ccc(-c3ccc([N+](=O)[O-])cc3)o2)cc1OC,61*,-13,11,13,13,22*,34,11,10
O=C(Nc1ccc2oc(-c3cccnc3)nc2c1)c1ccc(Br)o1,52*,2,1,20,0,17,25,4,5
COc1ccc(C2=NOC(Cn3nc(C(=O)NCc4cccs4)cc3-c3ccccc3)C2)cc1 (stereo unspecified),77*,-8,21,16,15,40*,51*,8,6
C#CCOCCOCCOCCNc1nc(N2CCN(C(=O)[C@H](CCCN=C(N)N)n3cc(C(N)[C@@H](C)CC)nn3)CC2)nc(N2CCN(C(=O)[C@H](CCC(=O)O)n3cc([C@@H](N)CCCCN)nn3)CC2)n1 (stereo partly specified),5,8,1,0,2,.,.,.,.
COc1ccccc1N1CCN(C(=O)/C=C/c2ccccc2)CC1,105*,7,2,16,-3,6,5,1,4
COc1ccc(C(C(=O)NCC2CCCO2)N(Cc2cccs2)C(=O)c2snc(C(N)=O)c2N)cc1 (stereo unspecified),59*,-20,21,19,16,23*,58*,27*,12
COCC#Cc1ccc2c(c1)O[C@H](CN(C)C(=O)c1ccccc1)[C@@H](C)CN([C@H](C)CO)S2(=O)=O,-26,.,.,1,.,.,.,.,.
N#Cc1cccc(NC(=O)c2cc(C3CCCCN3C(=O)CCCc3ccccc3)on2)c1 (stereo unspecified),61*,-13,17,10,-4,34*,54*,11,14
COc1ccc([C@H]2CC(=O)C=C(c3cccc(C(C)C)c3)C2)cc1,50*,-2,1,9,-6,13,18,5,9
CSc1ccc(NC(=O)C2(C)CCN2C(=O)Cc2ccc(C(C)(C)C)cc2)cc1 (stereo unspecified),-8,-7,4,0,10,.,.,.,.
O=C(NC1CC1)C1=C[C@H](c2csc3ccccc23)C[C@H](OCc2ccc(CO)cc2)O1,58*,-3,23,34,-3,26*,44,16*,23
CCCC(C(=O)NC1CCCC1)N(Cc1ccc2c(c1)OCO2)C(=O)c1snc(C(N)=O)c1N (stereo unspecified),63*,-2,21,17,1,28*,49*,9,11
O=C(Nc1ccc(OC(F)F)c(Cl)c1)Nc1ccc2c(c1)OCO2,38,-10,11,7,3,.,.,.,.
CCOC(=O)C1=C(C(=O)OCC)C2N(Cc3ccc(Br)cc3)c3ccccc3[C@@]23C[C@@H](C(=O)OC)N(S(=O)(=O)c2ccc(C(F)(F)F)cc2)C3=N1 (stereo partly specified),-27,.,.,2,.,.,.,.,.
COc1ccc(CNC(=O)COc2ccc(S(=O)(=O)N3CCCCC3)cc2Cl)cc1,73*,-1,6,10,-9,26*,45,10,13
CC(NC(=O)c1cc2c(=O)n(C)c3ccccc3c2n1C)c1ccc2c(c1)OCCO2 (stereo unspecified),59*,-7,6,7,-10,22*,34,4,3
COCc1cc(N2CCNC[C@H]2C)ccc1N1CCN(Cc2ccccc2)[C@@H](C)C1,-7,.,.,3,.,.,.,.,.
O=C(Nc1cccc(C(=O)Nc2ccc(Br)cc2)c1)c1ccccc1,76*,-12,20,14,17,44*,57*,11,7
COc1ccc(-c2nc(NC(=O)c3ccc(OCC(=O)Nc4ccc(F)cc4)c(OC)c3)sc2C)cc1,65*,-6,6,7,12,30*,47,10,10
O=C(NCc1cccs1)c1cc(-c2ccccc2)nc2ccccc12,58*,-17,10,7,9,23*,40,7,6
SMILES,TAAR1 antag,M4 PAM,M4 ag,TAAR1 ag,M4 antag,TAAR1 nonsel count,TAAR1 ant conf,Ga16 ag counter,TAAR1 ag counter
Cc1cccc[n+]1CCCCCCCCCC[n+]1ccccc1C,3,-11,1,1,7,.,.,.,.
CCS(=O)(=O)N1Cc2ccccc2CC1C(=O)Nc1nnc(SCc2ccc(F)cc2)s1 (stereo unspecified),62*,-7,9,30,5,32*,43,9,9
COc1cc(/C=C2\CCCc3c2nc2ccccc2c3C(=O)O)cc(Br)c1O,5,4,0,-1,7,.,.,.,.
Cc1cc(C(C)(C)C)cc(C)c1C[n+]1ccc2ccccc2c1,-10,-13,0,3,29*,.,.,.,.
CC1=C(C(=O)N(C(C)C)C(C)C)CC(CC(=O)NCCN2CCOCC2)C(=O)N1Cc1ccc(F)cc1 (stereo unspecified),-14,-5,1,1,1,.,.,.,.
COc1ccc(/C=N/NC(=O)c2ccc(COc3cccc4cccnc34)cc2)cc1O,63*,-21,12,8,-11,26*,44,10,12
Cc1ccc([C@H]2C[C@H](n3cc(C4CC4)nn3)[C@@H](O)CN2Cc2cccs2)cc1,-27,5,0,10,-24,.,.,.,.
COc1ccc([C@H]2CC(=O)C=C(c3ccc(F)cc3OCc3ccccc3)C2)cc1OC,83*,-4,14,21,5,42*,67*,8,11
